Source: ChEMBL document CHEMBL3580660, “Synthesis and Biological Evaluation of Novel Olean-28,13β-lactams as Potential Antiprostate Cancer Agents” (J Med Chem, 2015)

What was measured:
[1] = Stability in rat plasma assessed as compound remaining after 1 hr by LC-MS/MS analysis; type: ADME, cell-free; conditions: read-out: Stability
How it was run: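 Compound at 50 ng/mL incubated in pooled heparinized rat plasma, 37 °C, 60 min. Proteins precipitated with 5 volumes cold acetonitrile containing internal standard; remaining compound measured by LC−MS/MS and expressed as percent remaining; mean ± SD.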

[2] = Half life in human liver microsomes by LC-MS/MS analysis; type: ADME
How it was run: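 Human liver microsomes at 0.2 mg/mL protein in 100 mM potassium phosphate−MgCl2 buffer pH 7.4, compound 5 μM with NADPH system at 37 °C; stopped with acetonitrile at 0, 5, 10, 15, 30, 60 min. After centrifugation, remaining compound quantified by LC−MS/MS to derive t1/2; mean ± SD.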

[3] = Apparent permeability across apical to basolateral side in human Caco2 cells at 0.5 uM measured after 30 mins by LC-MS/MS analysis; type: ADME, cell-based; conditions: Caco-2
How it was run: (§1)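 Caco2 monolayers (passages 20−40) grown 21 days at 37 °C, 5% CO2; integrity checked by TEER. Test drug 0.5 μM applied in triplicate, apical pH 6.8, basolateral pH 7.4, 37 °C for 30 min, A→B and B→A. Donor and receiver sampled, concentration by LC−MS/MS; Papp calculated; efflux ratio = Papp B→A / Papp A→B.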

[4] = Apparent permeability across basolateral to apical side in human Caco2 cells at 0.5 uM measured after 30 mins by LC-MS/MS analysis; type: ADME, cell-based; conditions: Caco-2; how it was run: as §1
[5] = Antiproliferative activity against human WPMY-1 cells after 72 hrs by CCK8 assay; type: functional, cell-based; conditions: WPMY-1, 72 h
How it was run: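 CCK-8 assay: DU-145, H460, Bxpc-3, BEL-7404 and nontumor WPMY-1 cells seeded at 5 × 10^3 cells/well in 10% FCS DMEM overnight, then exposed in triplicate to 0.041−10 μM for 72 h. CCK-8 added for final 30 min, absorbance 450 nm; inhibition relative to medium-only controls after background subtraction; IC50 as concentration giving 50% inhibition.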

Mus musculus [6] = assay: Acute toxicity in ICR mouse assessed as mortality at 800 mg/kg, oral gavage after 4 to 14 days; type: organism-based; conditions: in vivo
How it was run: (§2)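 ICR mice of both sexes, 7 weeks old, held under SPF conditions. Each got one gavage dose (800, 640, 512, 409.6 or 327.8 mg/kg) or vehicle, n = 8 per group. Deaths were recorded at 1 h, 4 h, 3 d and 4–14 d. Behaviour, water and food intake, body weight and activity were followed to day 14. LD50 given with 95% confidence limits.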

Mus musculus [7] = assay: Acute toxicity in ICR mouse assessed as mortality at 640 mg/kg, oral gavage after 4 to 14 days; type: organism-based; conditions: in vivo; how it was run: as §2
Mus musculus [8] = assay: Acute toxicity in ICR mouse assessed as mortality at 512 mg/kg, oral gavage after 4 hrs; type: organism-based; conditions: in vivo; how it was run: as §2
Mus musculus [9] = assay: Acute toxicity in ICR mouse assessed as mortality at 512 mg/kg, oral gavage after 4 to 14 days; type: organism-based; conditions: in vivo; how it was run: as §2
Mus musculus [10] = assay: Acute toxicity in ICR mouse assessed as mortality at 409.6 mg/kg, oral gavage after 4 to 14 days; type: organism-based; conditions: in vivo; how it was run: as §2
Mus musculus [11] = assay: Acute toxicity in ICR mouse assessed as total mortality at 800 mg/kg, oral gavage up to 14 days; type: organism-based; conditions: in vivo, 336 h; how it was run: as §2
Mus musculus [12] = assay: Acute toxicity in ICR mouse assessed as total mortality at […] mg/kg, oral gavage up to 14 days; type: organism-based; conditions: in vivo, 336 h; how it was run: as §2
[13] = Acute toxicity in ICR mouse assessed as survival at 800 mg/kg, oral gavage on day 14; type: organism-based; conditions: in vivo; how it was run: as §2
[14] = Acute toxicity in ICR mouse assessed as survival at 512 mg/kg, oral gavage on day 14; type: organism-based; conditions: in vivo; how it was run: as §2
[15] = Acute toxicity in ICR mouse assessed as survival at 327.8 mg/kg, oral gavage on day 14; type: organism-based; conditions: in vivo; how it was run: as §2
[16] = Acute toxicity oral gavage treated in ICR mouse assessed as mortality measured up to 14 days; type: organism-based; conditions: in vivo; how it was run: as §2
DU-145 [17] = assay: Anticancer activity against human DU145 cells xenografted in BALB/c mouse assessed as decrease in tumor growth at 8.5 mg/kg, oral gavage for 21 days relative to vehicle treated control; type: functional; conditions: DU-145, po, 504 h
How it was run: (§3)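 Male BALB/c nude mice (6−8 weeks, 18−22 g) implanted subcutaneously on right axillary flank with 2 × 10^6 DU-145 cells in 0.1 mL saline. At 100 ± 30 mm3 tumors, randomized (n = 5/group) to daily gavage for 21 days; vehicle DMSO/Cremphor EL/PBS 1:1:8. Tumor volume every 3 days; tumors excised and weighed at end; TGI from mean tumor weights vs vehicle; body weight tracked.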

Mus musculus [18] = assay: Toxicity in human DU145 cells xenografted in BALB/c mouse assessed as change in body weight at 17 mg/kg, oral gavage for 21 days relative to vehicle treated control; type: organism-based, DU-145; conditions: in vivo, 504 h; how it was run: as §3
DU-145 [19] = assay: Induction of cell cycle arrest in human DU145 cells assessed as cells accumulation at S phase at 0.08 uM after 24 hrs by propidium iodide staining-based flow cytometry (reference value: 24%); type: functional
DU-145 [20] = assay: Induction of cell cycle arrest in human DU145 cells assessed as cells accumulation at S phase at 0.16 uM after 24 hrs by propidium iodide staining-based flow cytometry (reference value: 24%); type: functional
Cytochrome P450 1A2 = target: T1, Cytochrome P450 1A2 (Homo sapiens, UniProt P05177); assay: Inhibition of CYP1A2 in human liver microsomes after 1 hr by LC-MS/MS analysis
T1 sequence (P05177 whole entry): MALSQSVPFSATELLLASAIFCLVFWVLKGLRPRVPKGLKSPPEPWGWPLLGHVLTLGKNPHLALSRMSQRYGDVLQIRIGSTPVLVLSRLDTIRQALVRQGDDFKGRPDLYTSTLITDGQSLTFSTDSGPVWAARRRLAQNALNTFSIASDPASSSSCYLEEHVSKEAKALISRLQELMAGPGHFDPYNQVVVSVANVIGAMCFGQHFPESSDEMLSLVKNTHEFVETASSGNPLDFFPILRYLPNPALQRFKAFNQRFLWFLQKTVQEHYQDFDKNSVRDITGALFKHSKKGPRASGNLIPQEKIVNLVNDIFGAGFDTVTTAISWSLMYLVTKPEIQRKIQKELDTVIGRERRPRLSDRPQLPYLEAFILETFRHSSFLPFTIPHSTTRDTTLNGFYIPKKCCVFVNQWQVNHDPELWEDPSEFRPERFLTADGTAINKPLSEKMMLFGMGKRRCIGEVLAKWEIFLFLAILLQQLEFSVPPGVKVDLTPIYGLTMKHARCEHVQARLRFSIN

Cytochrome P450 3A4 = Cytochrome P450 3A4 (Homo sapiens, UniProt P08684); assay: Inhibition of CYP3A4 in human liver microsomes using midazolam as substrate after 1 hr by LC-MS/MS analysis
Cytochrome P450 3A4, sequence (P08684 whole entry): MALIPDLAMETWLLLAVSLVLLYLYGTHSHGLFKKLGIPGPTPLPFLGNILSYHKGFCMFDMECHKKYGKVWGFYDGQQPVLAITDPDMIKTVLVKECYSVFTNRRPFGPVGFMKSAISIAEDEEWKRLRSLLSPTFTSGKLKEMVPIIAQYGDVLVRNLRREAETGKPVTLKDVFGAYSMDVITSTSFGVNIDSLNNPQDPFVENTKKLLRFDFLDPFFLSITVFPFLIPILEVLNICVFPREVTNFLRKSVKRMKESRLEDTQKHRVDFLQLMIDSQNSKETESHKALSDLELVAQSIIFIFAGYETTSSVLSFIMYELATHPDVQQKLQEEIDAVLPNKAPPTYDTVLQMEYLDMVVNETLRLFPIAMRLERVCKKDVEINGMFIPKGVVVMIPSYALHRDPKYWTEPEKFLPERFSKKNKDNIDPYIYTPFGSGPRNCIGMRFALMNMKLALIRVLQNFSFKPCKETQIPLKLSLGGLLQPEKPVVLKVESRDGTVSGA

`CC1(C)CC[C@]23CC[C@@]4(C)[C@]5(C)CC[C@H]6C(C)(C)C(=O)C(C#N)=C[C@]6(C)C5=CC(=O)[C@@]4([C@@H]2C1)N(C1CCCCC1)C3=O` showed a remaining at 1 h [1] of 46%, a half-life [2] of 39 min and a Papp A→B at 0.5 h, 0.5 µM [3] of 0.045 ×10⁻⁶ cm/s. The Papp B→A at 0.5 h, 0.5 µM [4] was 0.059 ×10⁻⁶ cm/s, the IC50 [5] was 6.09 µM and the Activity (Mus musculus [6]) was “Non-toxic”. For the same compound, the Activity (Mus musculus [7]) was “Non-toxic”, the Activity (Mus musculus [8]) was “Non-toxic” and the Activity (Mus musculus [9]) was “Non-toxic”. The Activity (Mus musculus [10]) was “Non-toxic”, the Activity (Mus musculus [11]) was “Toxic” and the Activity (Mus musculus [12]) was “Toxic”. For the same compound, the survival at 14 day [13] was 0%, the survival at 14 day [14] was 63% and the survival at 14 day [15] was 100%. For the same compound, the LD50 at 336 h [16] was 541 mg/kg, the inhibition in vivo at 8.5 mg/kg (DU-145 [17]) was 30% and the Activity (Mus musculus [18]) was “Non-toxic”. The Activity (DU-145 [19]) was 25%, the Activity (DU-145 [20]) was 10% and the IC50 (Cytochrome P450 1A2) was greater than 100 µM. For the same compound, the IC50 (Cytochrome P450 3A4) was 0.932 µM.
